SENP1 inh = SENP1 (human) catalytic domain inhibition; Q9P0U3; recombinant SENP1 catalytic domain, CyPet-SUMO1-YPet FRET cleavage; inhibition, % at 10 µM; actives 0.21% (n = 360,000);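 active = inhibition at least 30% at 10 µM, raw YFP signal under a set limit, fluorescence ratio 0.5 to 1.5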
Target sequence (Q9P0U3 419-644 limits assumed): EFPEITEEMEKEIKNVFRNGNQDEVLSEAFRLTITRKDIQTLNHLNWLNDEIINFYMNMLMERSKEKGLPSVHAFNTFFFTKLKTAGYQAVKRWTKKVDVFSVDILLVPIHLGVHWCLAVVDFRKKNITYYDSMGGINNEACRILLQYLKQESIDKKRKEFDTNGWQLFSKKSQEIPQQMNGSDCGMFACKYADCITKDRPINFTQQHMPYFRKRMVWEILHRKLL
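Material – human SENP1 catalytic domain · Input – SENP1 enzyme, 20 pM final · Compound dosing – single concentration of 10 µM compound, 0.5% DMSO final · Timing – enzyme reaction for 50 min at room temperature, dark · Measured by – FRET fluorescence in CFP and YFP emission channels · Control set – no-enzyme wells low, DMSO-plus-enzyme wells high control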
Fh CTSL1 inh = blocks F. hepatica cathepsin L1 in PFM18AAP counter-screen; recombinant F. hepatica cathepsin L1, Z-Leu-Arg-MCA fluorescence; inhibition, % at 5.96 µM; actives 0.49% (n = 300,000); AID 1906;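 active = inhibition above the mean of all tested compounds plus 3 SD, set per screening campaign, cut at about 17% in these data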
M18AAP inhibitor = PfM18AAP enzyme inhibition. recombinant PfM18AAP, H-Glu-NHMec fluorogenic cleavage. inhibition, % at 7.35 µM. actives 1.2% (n = 290,000);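 active = inhibition above the campaign mean inhibition over all tested compounds plus 3 SD, cut at about 28% in these data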
GAA850 FXN act = activators of GAA850 frataxin (FXN) promoter; HEK293 lucGAA850 FXN promoter luciferase reporter, 24 h; percent of 10 µM SAHA response; activation, % at 6 µM; actives 0.56% (n = 360,000);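 active = activation above the average of all compounds screened plus 3 SD, cutoff fixed separately per campaign, cut at about 7.5% in these data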
HDAC3 inhib = inhibitors of human histone deacetylase 3 | recombinant HDAC3, fluorogenic peptide/trypsin coupled, fluorescence | inhibition, % at 8.3 µM | actives 0.15% (n = 320,000) | O15379; in the data active = inhibition above about 26%, passing the limit was not always enough
AHR act = activators of human aryl hydrocarbon receptor; AHR-responsive luciferase reporter cells, luminescence; activation, % at 5 µM; P35869; actives 2.5% (n = 320,000); AID 2796; in the data active = activation above about 47%
A number is an active result; n = inactive; x = no result shown. An excerpt weighted towards active compounds, which were near 4.2% of everything screened.

SMILES	SENP1 inh	Fh CTSL1 inh	M18AAP inhibitor	GAA850 FXN act	HDAC3 inhib	AHR act
CC1CCN(c2ccccc2NC(=O)c2cc([N+](=O)[O-])ccc2N2CCOCC2)CC1	n	n	n	12	n	n
O=C(Nc1cnc2ccccc2c1)c1cccnc1	n	n	n	n	n	n
CC(=O)N(Cc1nc2sc(C)c(C)c2c(=O)[nH]1)C1CCCC1	n	27	n	n	n	n
C[C@H](NC(=O)[C@H]1N2C(=O)c3ccccc3C2SC1(C)C)C(=O)N1CCN(C)CC1 (stereo partly specified)	n	21.1	n	n	n	n
COc1ccc(-c2ccc(C(=O)NCc3ccncc3)c3occc23)c(C)c1	n	x	x	n	x	x
Nc1c2c(nc3sc4c(c13)CCCC4)CCCCCC2	n	n	n	n	n	49
CCOC(=O)c1sc(=NC(=O)c2ccc(F)cc2)n(C)c1C	n	n	n	n	n	n
N=C1/C(=C\c2ccc(-c3cccc(Cl)c3)o2)C(=O)N=C2SC=C(c3ccccc3)N12	n	n	n	n	n	49
CC(C)Nc1nc2ccccc2c(=O)[nH]1	n	n	n	n	n	n
Cn1c(=O)[nH]c(=O)c2c1nc(CN1CCN(c3cccc(Cl)c3)CC1)n2CCc1ccccc1	n	n	n	n	n	n
COc1ccc(/C=N/Nc2ncnc3c2[nH]c2ccc(C)cc23)c(OC)c1OC	n	n	n	n	n	63
CC1CCc2c(sc3nc(CSc4ncn[nH]4)[nH]c(=O)c23)C1 (stereo unspecified)	n	n	56.0	n	n	n
Cc1ccsc1/C=N/n1c(-c2cccnc2)n[nH]c1=S	n	n	n	n	n	60.2
Cc1cc[n+](-c2[nH]c(=O)sc2/C=N/NC([S-])=Nc2ccccc2)cc1	n	n	31	n	n	n
Cc1ccccc1-c1nnc(-c2ccccc2)o1	n	n	n	n	n	n
Cc1[nH]n(-c2ccccc2)c(=O)c1C(c1cccc([N+](=O)[O-])c1)c1c(C)[nH]n(-c2ccccc2)c1=O	n	n	n	n	n	n
Cc1cc(=O)n2[nH]c(C(=O)O)nc2n1	n	n	n	n	n	n
COc1ccc(NC(=O)Cn2c([N+](=O)[O-])cnc2C)c(OC)c1	n	x	x	n	x	x
Cc1cccc(OCC(=O)Nc2cccc(C(=O)NCC(C)C)c2)c1	n	n	n	n	n	n
COc1ccc(C(=O)NCc2nnc(SCC(=O)NO)n2Cc2ccccc2)cc1	n	n	n	n	91	n
CCN1/C(=C/c2ccc3cc(C)ccc3[n+]2C)Sc2ccc3sccc3c21	44	x	n	n	x	x
Cc1ccc(C(=O)N2CCN(c3ccc(C(F)(F)F)cn3)CC2)o1	n	x	x	n	n	n
COc1ccc(NC(=O)CN2C(=O)NC(c3ccccc3)(c3ccccc3)C2=O)cc1OC	n	n	n	n	n	n
CCSc1nnc2nc3[nH]c4c(C)cccc4c3nn12	n	n	n	n	n	54.4
O=C(CSc1ncn[nH]1)NCc1ccccc1Cl	n	n	29.1	n	n	n
SMILES	SENP1 inh	Fh CTSL1 inh	M18AAP inhibitor	GAA850 FXN act	HDAC3 inhib	AHR act
CC1(C(=O)N2CCCCC2)CCN1C(=O)c1ccccc1CCc1ccccc1 (stereo unspecified)	n	x	x	n	x	x
O=C1C(=O)c2ccc(-c3ccccc3)cc2-c2ccccc21	n	109	n	n	n	n
O=C(CC1Sc2ncnn2C1=O)Nc1ccc(Br)cc1 (stereo unspecified)	n	n	37	n	n	n
CC1CCc2c(sc(N)c2C(N)=O)C1 (stereo unspecified)	n	n	29	n	n	n
CN(C)c1cc(N/N=C/c2ccccc2C(F)(F)F)nc(N(C)C)n1	n	n	n	n	n	54.8
COc1ccc(S(=O)(=O)NC(=O)C2(C)CCN2C(=O)c2c(C)noc2C)cc1 (stereo unspecified)	n	x	x	n	x	x
Cc1ccccc1C(=O)Nc1ccc2c(c1)C(=O)NC2=O	n	n	n	n	n	n
COCCNC(=S)NCCc1ccc(Cl)cc1Cl	n	n	n	n	n	n
O=C(C=Cc1ccco1)c1ccco1	n	x	x	n	x	x
